Measured values: ChEMBL document CHEMBL1149092, “Studies on pyrrolopyrimidines as selective inhibitors of multidrug-resistance-associated protein in multidrug resistance” (J Med Chem, 2004)

How the values were obtained:
[1] = target: Multidrug resistance-associated protein 1 (Homo sapiens, UniProt P33527); test: Inhibitory activity against human transporter MRP1 (Multidrug resistance associated protein 1) expressed in COR.L23/R cell line
Method in brief: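 Tritiated daunomycin (0.3 μCi/mL) accumulation in COR.L23/R cells (MRP-expressing human NSCLC MDR subline), seeded 48 h before the assay. Cells were washed and cell-associated radioactivity measured. 100% accumulation was set with 100 μM verapamil.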

[2] = target: ATP-dependent translocase ABCB1 (Mus musculus, UniProt P06795); test: Inhibitory activity against mouse transporter Pgp (P-glycoprotein) expressed in EMT6/AR1.0 cell line
Sequence of ATP-dependent translocase ABCB1 (P06795 whole entry): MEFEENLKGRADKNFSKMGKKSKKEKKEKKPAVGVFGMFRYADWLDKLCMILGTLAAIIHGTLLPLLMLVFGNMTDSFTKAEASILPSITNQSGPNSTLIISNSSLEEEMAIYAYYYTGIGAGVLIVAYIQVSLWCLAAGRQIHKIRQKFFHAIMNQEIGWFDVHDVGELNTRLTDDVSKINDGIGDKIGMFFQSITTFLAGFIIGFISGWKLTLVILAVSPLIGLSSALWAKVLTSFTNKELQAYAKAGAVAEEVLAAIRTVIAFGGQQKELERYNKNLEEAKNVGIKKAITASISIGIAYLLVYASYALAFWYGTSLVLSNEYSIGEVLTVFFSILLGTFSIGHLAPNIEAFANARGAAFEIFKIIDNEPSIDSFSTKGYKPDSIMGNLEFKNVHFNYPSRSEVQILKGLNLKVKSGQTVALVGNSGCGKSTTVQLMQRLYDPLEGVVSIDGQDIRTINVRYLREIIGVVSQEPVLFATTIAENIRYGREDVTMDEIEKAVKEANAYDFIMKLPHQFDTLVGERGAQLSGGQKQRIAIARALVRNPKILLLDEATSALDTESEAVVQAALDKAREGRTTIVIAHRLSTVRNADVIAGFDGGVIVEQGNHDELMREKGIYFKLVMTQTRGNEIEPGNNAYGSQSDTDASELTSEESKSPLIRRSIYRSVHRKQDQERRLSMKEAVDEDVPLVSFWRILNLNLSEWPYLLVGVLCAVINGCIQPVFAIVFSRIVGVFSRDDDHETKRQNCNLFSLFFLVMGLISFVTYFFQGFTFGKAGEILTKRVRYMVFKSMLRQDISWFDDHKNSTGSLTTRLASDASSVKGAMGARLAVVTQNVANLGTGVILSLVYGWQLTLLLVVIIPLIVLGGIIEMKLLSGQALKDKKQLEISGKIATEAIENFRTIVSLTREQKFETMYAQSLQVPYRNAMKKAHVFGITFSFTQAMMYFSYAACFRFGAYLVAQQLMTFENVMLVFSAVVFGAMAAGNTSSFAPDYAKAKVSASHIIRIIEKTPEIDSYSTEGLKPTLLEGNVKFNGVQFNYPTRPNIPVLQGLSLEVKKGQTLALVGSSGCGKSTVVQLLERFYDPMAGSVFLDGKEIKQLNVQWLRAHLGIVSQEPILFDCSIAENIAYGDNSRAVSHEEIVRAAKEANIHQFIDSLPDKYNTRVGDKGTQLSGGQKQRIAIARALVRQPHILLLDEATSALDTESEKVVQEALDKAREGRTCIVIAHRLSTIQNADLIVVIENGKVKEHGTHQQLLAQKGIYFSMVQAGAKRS
Method in brief: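 Accumulation protocol run as for MRP1, but in the Pgp-expressing murine mammary carcinoma EMT6/AR1.0 subline. IC50 is the mean of at least three experiments.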

Mus musculus [3] = test: (§1) Area under curve when injected intravenously in BALB/C mice at a dose of 20 mg/kg; format: ADME, organism-based; parameters: dose 20 mg/kg, route intravenous; settings: in vivo, iv
Method in brief: (§2)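 Female Balb/c mice, three to four per time point, were dosed iv, ip or po at 20–50 mg/kg. Blood was taken by cardiac puncture under anesthesia from 0.03 to 24 h. Plasma was methanol-extracted and analysed by HPLC. AUC (linear/log trapezoidal) and t1/2 were derived by noncompartmental analysis.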

Mus musculus [4] = test: (§3) Maximal plasma concentration in BALB/C mice after 20 mg/kg intravenous dose; format: ADME, organism-based; parameters: dose 20 mg/kg, route intravenous; settings: in vivo; method in brief: as §2
Mus musculus [5] = test: (§4) Half life in BALB/C mice at the dose of 20 mg/kg by i.v. administration; format: ADME, organism-based; parameters: dose 20 mg/kg, route intravenous; settings: in vivo, iv; method in brief: as §2
Cytochrome P450 3A4 = Cytochrome P450 3A4 (Homo sapiens, UniProt P08684); test: Inhibitory concentration to inhibit MRP1 in CYP 3A4 assay
Sequence of Cytochrome P450 3A4 (P08684 whole entry): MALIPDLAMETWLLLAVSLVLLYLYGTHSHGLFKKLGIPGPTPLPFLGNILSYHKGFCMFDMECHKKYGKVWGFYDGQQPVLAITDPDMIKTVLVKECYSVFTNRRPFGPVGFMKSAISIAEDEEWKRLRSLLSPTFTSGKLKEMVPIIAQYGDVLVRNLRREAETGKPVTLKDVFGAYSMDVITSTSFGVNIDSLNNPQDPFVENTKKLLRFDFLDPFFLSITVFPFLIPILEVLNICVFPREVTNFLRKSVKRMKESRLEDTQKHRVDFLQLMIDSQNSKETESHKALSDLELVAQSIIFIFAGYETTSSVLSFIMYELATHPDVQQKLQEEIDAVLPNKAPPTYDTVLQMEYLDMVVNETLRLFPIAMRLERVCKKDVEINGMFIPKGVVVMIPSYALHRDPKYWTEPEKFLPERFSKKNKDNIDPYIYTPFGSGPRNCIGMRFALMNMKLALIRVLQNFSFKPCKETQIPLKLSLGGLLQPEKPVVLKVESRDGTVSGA

[6] = Area under curve when injected intraperitoneally in BALB/C mice at a dose of 20 mg/kg; format: ADME, organism-based; parameters: dose 20 mg/kg, route intraperitoneal; settings: mouse, in vivo, ip; method in brief: as §2
[7] = as §1; format: ADME, organism-based; parameters: dose 20 mg/kg, route intravenous; settings: BALB/C, mouse, in vivo, iv; method in brief: as §2
[8] = Area under curve when injected perorally in BALB/C mice at a dose of 50 mg/kg; format: ADME, organism-based; parameters: dose 50 mg/kg, route oral; settings: mouse, in vivo, po; method in brief: as §2
[9] = Maximal plasma concentration in BALB/C mice after 20 mg/kg intraperitoneal dose; format: ADME, organism-based; parameters: dose 20 mg/kg, route intraperitoneal; settings: mouse, ip; method in brief: as §2
[10] = as §3; format: ADME, organism-based; parameters: dose 20 mg/kg, route intravenous; settings: BALB/C, mouse, plasma; method in brief: as §2
[11] = Maximal plasma concentration in BALB/C mice after 50 mg/kg oral dose; format: ADME, organism-based; parameters: dose 50 mg/kg, route oral; settings: mouse; method in brief: as §2
[12] = Half life in BALB/C mice at the dose of 20 mg/kg by i.p. administration; format: ADME, organism-based; parameters: dose 20 mg/kg, route intraperitoneal; settings: mouse, in vivo, ip; method in brief: as §2
[13] = as §4; format: ADME, organism-based; parameters: dose 20 mg/kg, route intravenous; settings: mouse, in vivo, iv; method in brief: as §2
[14] = Bioavailability in mouse (BALB/C) (dose 50 mg/kg p.o.); settings: in vivo, po
[15] = Bioavailability in mouse (BALB/C) (dose 20 mg/kg i.p.); settings: in vivo, ip
[16] = Half life in BALB/C mice at the dose of 50 mg/kg by p.o. administration; settings: mouse, in vivo, po
[17] = Half life in BALB/C mice at the dose of 50 mg/kg by p.o. administration; format: ADME, organism-based; parameters: dose 50 mg/kg, route oral; settings: mouse, in vivo, po; method in brief: as §2
[18] = Half life in BALB/C mice at the dose of 50 mg/kg by i.p. administration; format: ADME, organism-based; parameters: dose 50 mg/kg, route intraperitoneal; settings: mouse, in vivo, ip; method in brief: as §2

Sequence of Multidrug resistance-associated protein 1 (P33527 whole entry): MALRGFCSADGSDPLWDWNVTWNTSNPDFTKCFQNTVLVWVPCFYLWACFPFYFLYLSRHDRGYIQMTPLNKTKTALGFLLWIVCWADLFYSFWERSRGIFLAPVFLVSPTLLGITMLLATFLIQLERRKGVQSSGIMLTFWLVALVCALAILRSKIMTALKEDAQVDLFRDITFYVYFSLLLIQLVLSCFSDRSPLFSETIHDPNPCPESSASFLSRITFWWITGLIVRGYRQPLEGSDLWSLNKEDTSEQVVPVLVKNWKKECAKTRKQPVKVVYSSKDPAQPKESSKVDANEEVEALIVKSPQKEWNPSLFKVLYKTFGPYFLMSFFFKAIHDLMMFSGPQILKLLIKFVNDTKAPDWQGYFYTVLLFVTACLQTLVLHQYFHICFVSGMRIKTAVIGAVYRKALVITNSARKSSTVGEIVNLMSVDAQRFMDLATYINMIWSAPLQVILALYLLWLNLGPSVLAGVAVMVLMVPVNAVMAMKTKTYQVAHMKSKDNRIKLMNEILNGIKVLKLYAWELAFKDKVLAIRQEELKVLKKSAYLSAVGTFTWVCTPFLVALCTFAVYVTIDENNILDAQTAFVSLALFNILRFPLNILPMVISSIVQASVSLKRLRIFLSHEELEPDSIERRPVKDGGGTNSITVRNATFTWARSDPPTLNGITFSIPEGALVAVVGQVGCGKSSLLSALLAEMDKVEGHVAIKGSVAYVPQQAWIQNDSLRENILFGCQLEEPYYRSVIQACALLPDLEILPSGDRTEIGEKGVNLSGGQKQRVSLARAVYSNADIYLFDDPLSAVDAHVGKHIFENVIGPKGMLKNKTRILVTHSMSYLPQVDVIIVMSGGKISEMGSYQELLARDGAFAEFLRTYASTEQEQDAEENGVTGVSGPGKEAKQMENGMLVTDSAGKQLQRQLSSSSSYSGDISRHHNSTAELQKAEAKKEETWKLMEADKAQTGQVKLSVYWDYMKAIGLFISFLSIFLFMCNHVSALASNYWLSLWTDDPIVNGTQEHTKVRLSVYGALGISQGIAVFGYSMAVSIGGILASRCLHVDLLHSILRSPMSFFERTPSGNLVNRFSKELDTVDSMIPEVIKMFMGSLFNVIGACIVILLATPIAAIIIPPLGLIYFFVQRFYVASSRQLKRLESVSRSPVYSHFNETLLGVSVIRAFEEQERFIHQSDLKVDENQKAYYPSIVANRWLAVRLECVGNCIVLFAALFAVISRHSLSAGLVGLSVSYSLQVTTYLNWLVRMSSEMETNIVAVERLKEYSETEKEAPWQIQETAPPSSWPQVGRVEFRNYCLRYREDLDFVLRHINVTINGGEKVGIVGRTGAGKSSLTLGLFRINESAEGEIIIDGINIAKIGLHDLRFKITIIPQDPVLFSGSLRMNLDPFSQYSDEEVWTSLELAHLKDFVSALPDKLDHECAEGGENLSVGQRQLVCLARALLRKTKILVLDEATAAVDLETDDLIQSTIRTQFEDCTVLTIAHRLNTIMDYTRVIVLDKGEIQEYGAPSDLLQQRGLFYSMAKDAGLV

Compound | IC50 [1] | IC50 [2] | further results
O=C(c1ccccc1)c1c2n(c3c(N4CCN(CCc5ccccc5)CC4)ncnc13)CCCC2 | 1.37 µM | 10.7 µM | –
COc1cccc(CNC(=O)c2c3n(c4c(N5CCN(CCc6ccc(F)c(F)c6)CC5)ncnc24)CCCC3)c1OC | 0.043 µM | 3.7 µM | AUC (Mus musculus [3]): 12000 ng·h/mL; Cmax (Mus musculus [4]): 4 µM; T1/2 (Mus musculus [5]): 0.8 h; IC50 (Cytochrome P450 3A4): 2.44 µM
N#Cc1c2n(c3c(N4CCN(CCCc5ccccc5)CC4)ncnc13)CCCC2 | 7.35 µM | 13 µM | –
COc1ccc(CCN2CCN(c3ncnc4c(C#N)c5n(c34)CCCC5)CC2)cc1 | > 50 µM | – | –
N#Cc1c2n(c3c(N4CCN(CC(=O)c5ccccc5)CC4)ncnc13)CCCC2 | 1.85 µM | 23 µM | –
NC(=O)c1c2n(c3c(N4CCN(CCc5ccc(F)c(F)c5)CC4)ncnc13)CCCC2 | 0.138 µM | > 50 µM | AUC [6]: 13100 ng·h/mL; AUC [7]: 25000 ng·h/mL; AUC [8]: 44900 ng·h/mL; Cmax [9]: 4.43 µM; Cmax [10]: 28 µM; Cmax [11]: 8.37 µM; half-life [12]: 6.35 h; half-life [13]: 1.47 h; IC50 (Cytochrome P450 3A4): 45.8 µM; bioavailability [14]: 71.6%; bioavailability [15]: 52%; half-life [16]: 6.86 h
CCC(=O)c1c2n(c3c(N4CCN(CCc5ccccc5)CC4)ncnc13)CCCC2 | 2.8 µM | > 50 µM | –
N#Cc1c2n(c3c(N4CCN(CCc5ccccc5)CC4)nc(-c4ccccc4)nc13)CCCC2 | 0.715 µM | 5 µM | –
COC(=O)c1c2n(c3c(N4CCN(CCc5ccccc5)CC4)ncnc13)CCCC2 | 0.91 µM | 16.5 µM | –
N#Cc1c2n(c3c(NS(=O)(=O)Cc4ccccc4)ncnc13)CCCC2 | 20.9 µM | 5.4 µM | –
COc1cccc(CCN2CCN(c3ncnc4c(C#N)c5n(c34)CCCC5)CC2)c1 | 2.3 µM | 16.2 µM | –
Cc1nc(-c2c3n(c4c(N5CCN(CCc6ccccc6)CC5)ncnc24)CCCC3)sc1C | 0.533 µM | 6 µM | –
N#Cc1c2n(c3c(N4CCN(CCc5ccccc5)CC4)nc(I)nc13)CCCC2 | 0.887 µM | 13 µM | –
CCNC(=O)c1c2n(c3c(N4CCN(CCc5ccc(F)c(F)c5)CC4)ncnc13)CCCC2 | – | 4.79 µM | AUC [6]: 14600 ng·h/mL; AUC [7]: 16900 ng·h/mL; AUC [8]: 21100 ng·h/mL; Cmax [9]: 7.34 µM; Cmax [10]: 18.3 µM; Cmax [11]: 5.73 µM; half-life [17]: 7.9 h; half-life [12]: 1.84 h; half-life [13]: 2.3 h; bioavailability [14]: 50%; bioavailability [15]: 85%
N#Cc1c2n(c3c(SCc4ccc(Cl)cc4)ncnc13)CCCCC2 | 3.9 µM | – | –
O=C(NCc1ccccn1)c1c2n(c3c(N4CCN(CCc5ccc(F)c(F)c5)CC4)ncnc13)CCCC2 | 0.061 µM | 3.4 µM | AUC [7]: 7380 ng·h/mL; Cmax [10]: 11.4 µM; half-life ([13]; BALB/C): 2.5 h; IC50 (Cytochrome P450 3A4): 30.1 µM
N#Cc1c2n(c3c(N4CCN(CCc5ccccc5)CC4)ncnc13)CCCC2 | 0.69 µM | 9.63 µM | –
N#Cc1c2n(c3c(NCCN4CCc5ccccc5C4)ncnc13)CCCC2 | 6.35 µM | > 50 µM | –

Compound | IC50 [1] | IC50 [2] | further results
c1ccc(CCN2CCN(c3ncnc4c(-c5ncccn5)c5n(c34)CCCC5)CC2)cc1 | 0.675 µM | > 50 µM | –
N#Cc1c2n(c3c(N4CCN(CCc5ccc(F)c(F)c5)CC4)ncnc13)CCCC2 | 0.229 µM | 10.5 µM | –
N#Cc1c2n(c3c(N4CCN(CCc5ccc(F)c(F)c5)CC4)nc(-c4cccnc4)nc13)CCCC2 | 0.218 µM | – | –
N#Cc1c2n(c3c(N4CCN(S(=O)(=O)Cc5ccccc5)CC4)ncnc13)CCCC2 | 6.65 µM | 14 µM | –
N#Cc1c2n(c3c(N4CCN(CCc5ccccc5[N+](=O)[O-])CC4)ncnc13)CCCC2 | 1.41 µM | > 50 µM | –
O=C(Nc1cccnc1)c1c2n(c3c(N4CCN(CCc5ccc(F)c(F)c5)CC4)ncnc13)CCCC2 | – | 4.95 µM | AUC [7]: 40600 ng·h/mL; AUC [8]: 56400 ng·h/mL; Cmax [10]: 24.5 µM; Cmax [11]: 14.3 µM; half-life [18]: 4.48 h; half-life [17]: 3.75 h; half-life [13]: 6.72 h; bioavailability [14]: 55.5%; bioavailability [15]: 45.6%
N#Cc1c2n(c3c(N4CCN(CCc5ccccc5Cl)CC4)ncnc13)CCCC2 | 0.955 µM | 10.6 µM | –
N#Cc1c2n(c3c(NCCc4ccccc4)ncnc13)CCCC2 | 6.3 µM | 16 µM | –
CN(CCc1ccccc1)c1ncnc2c(C#N)c3n(c12)CCCC3 | 9 µM | 33 µM | –
N#Cc1c2n(c3c(N4CCN(CCc5ccc(Cl)cc5)CC4)ncnc13)CCCC2 | 0.399 µM | 9.2 µM | –
CC(=O)Nc1ccc(-c2nc(N3CCN(CCc4ccccc4)CC3)c3c(n2)c(C#N)c2n3CCCC2)cc1 | 0.57 µM | 23.7 µM | –
Cc1nc(-c2c3n(c4c(N5CCN(CCc6ccccc6)CC5)ncnc24)CCCC3)no1 | 0.65 µM | 3.7 µM | –
N#Cc1c2n(c3c(N4CCN(CCc5cccc([N+](=O)[O-])c5)CC4)ncnc13)CCCC2 | 0.41 µM | 9.67 µM | –
N#Cc1c2n(c3c(N4CCN(CCc5cccc(Cl)c5)CC4)ncnc13)CCCC2 | 0.92 µM | 17.9 µM | –
N#Cc1c2n(c3c(N4CCN(CCc5c[nH]c6ccccc56)CC4)ncnc13)CCCC2 | 0.6 µM | 5.82 µM | –
N#Cc1c2n(c3c(N4CCN(CCc5ccc(F)c(F)c5)CC4)nc(-c4ccncc4)nc13)CCCC2 | 0.105 µM | 1.31 µM | –
Cc1ccccc1-c1nc(N2CCN(CCc3ccc(F)c(F)c3)CC2)c2c(n1)c(C#N)c1n2CCCC1 | 0.62 µM | 18 µM | –
N#Cc1c2n(c3c(N4CCN(CCc5ccc([N+](=O)[O-])cc5)CC4)ncnc13)CCCC2 | 0.523 µM | 12.9 µM | –
